ChEMBL document CHEMBL1139342, “Antibacterial 5'-O-(N-dipeptidyl)-sulfamoyladenosines” (2009)
Where a SMILES comes first, the peptide text is derived from it. The star is where a group is joined. AspNHSO2(5'-O-Ado) = Nc1ncnc2c1ncn2[C@@H]1O[C@H](COS(=O)(=O)NC(=O)[C@H](CC(=O)O)N*)[C@@H](O)[C@H]1O

Assays:
Format in all cases: functional
Escherichia coli [1] = test: Antibacterial activity against wild type Escherichia coli at 30 nmol after 16 to 20 hrs
How it was run: (§1)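 Agar overlay diffusion assay: soft Mueller–Hinton agar (0.75% agar) seeded with bacteria poured over Mueller–Hinton agar (1.5% agar). Once set, 5 µL drops of compound in milliQ water were applied (30 nmol per drop, or 1.2 nmol for the reference compound) and allowed to dry. Plates were incubated at 37 °C for 16–20 h. Inhibition zone area was read in mm², triplicate per compound–dose.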

Enterococcus faecalis [2] = test: Antibacterial activity against Enterococcus faecalis ATCC 29212 at 30 nmol after 16 to 20 hrs; how it was run: as §1
Staphylococcus aureus [3] = test: Antibacterial activity against Staphylococcus aureus ATCC 25923 at 30 nmol after 16 to 20 hrs; how it was run: as §1
Escherichia coli [4] = test: Antibacterial activity against Escherichia coli delta ABN mutant lacking peptidase A, B, N at 30 nmol after 16 to 20 hrs
How it was run: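 Agar diffusion test. A soft Mueller–Hinton agar lawn (0.75% agar) seeded with bacteria was poured over Mueller–Hinton agar (1.5% agar). Once the agar set, 5 µL drops of compound in milliQ water (30 nmol per drop) were applied and left to dry. Plates were incubated at 37 °C for 16–20 h. Inhibition zone area was recorded in mm² as mean ± SD of triplicates.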

Enterococcus faecalis [5] = test: Antibacterial activity against Enterococcus faecalis ATCC 29212 at 1.2 nmol after 16 to 20 hrs; how it was run: as §1
Escherichia coli [6] = test: Antibacterial activity against wild type Escherichia coli at 1.2 nmol after 16 to 20 hrs; how it was run: as §1
Staphylococcus aureus [7] = test: Antibacterial activity against Staphylococcus aureus ATCC 25923 at 1.2 nmol after 16 to 20 hrs; how it was run: as §1

Row | SMILES | inhibition zone (IZ) (Escherichia coli [1]) [mm2] | inhibition zone (IZ) (Enterococcus faecalis [2]) [mm2] | inhibition zone (IZ) (Staphylococcus aureus [3]) [mm2] | inhibition zone (IZ) (Escherichia coli [4]) [mm2] | inhibition zone (IZ) (Enterococcus faecalis [5]) [mm2] | inhibition zone (IZ) (Escherichia coli [6]) [mm2] | inhibition zone (IZ) (Staphylococcus aureus [7]) [mm2]
1 | CSCC[C@H](N)C(=O)N[C@@H](Cc1c[nH]c2ccccc12)C(=O)NS(=O)(=O)OC[C@H]1O[C@@H](n2cnc3c(N)ncnc32)[C@H](O)[C@@H]1O | 0 | 0 | 0 | – | – | – | –
2 | C[C@H](N)C(=O)N[C@@H](Cc1c[nH]c2ccccc12)C(=O)NS(=O)(=O)OC[C@H]1O[C@@H](n2cnc3c(N)ncnc32)[C@H](O)[C@@H]1O | 0 | 0 | 0 | – | – | – | –
3 | Nc1ncnc2c1ncn2[C@@H]1O[C@H](COS(=O)(=O)NC(=O)[C@H](Cc2c[nH]c3ccccc23)NC(=O)[C@@H]2CCCN2)[C@@H](O)[C@H]1O | 0 | 0 | 0 | – | – | – | –
4 | CC(C)C[C@H](NC(=O)[C@H](C)N)C(=O)NS(=O)(=O)OC[C@H]1O[C@@H](n2cnc3c(N)ncnc32)[C@H](O)[C@@H]1O | 0 | 24.2 | 0 | – | – | – | –
5 | Nc1ncnc2c1ncn2[C@@H]1O[C@H](COS(=O)(=O)NC(=O)[C@@H](N)CC(=O)O)[C@@H](O)[C@H]1O | 26.8 | 21.3 | 0 | 28.3 | – | – | –
6 | CSCC[C@H](NC(=O)[C@H](C)N)C(=O)NS(=O)(=O)OC[C@H]1O[C@@H](n2cnc3c(N)ncnc32)[C@H](O)[C@@H]1O | 0 | 0 | 0 | – | – | – | –
7 | CSCC[C@H](N)C(=O)NS(=O)(=O)OC[C@H]1O[C@@H](n2cnc3c(N)ncnc32)[C@H](O)[C@@H]1O | 26.8 | 0 | 18.7 | 40.4 | – | – | –
8 | Nc1ncnc2c1ncn2[C@@H]1O[C@H](COS(=O)(=O)NC(=O)[C@@H](N)Cc2c[nH]c3ccccc23)[C@@H](O)[C@H]1O | 0 | 0 | 0 | – | – | – | –
9 | CSCC[C@H](N)C(=O)N[C@@H](C)C(=O)NS(=O)(=O)OC[C@H]1O[C@@H](n2cnc3c(N)ncnc32)[C@H](O)[C@@H]1O | 26.8 | 76.1 | 59 | 0 | – | – | –
10 | CSCC[C@H](N)C(=O)N[C@@H](CC(C)C)C(=O)NS(=O)(=O)OC[C@H]1O[C@@H](n2cnc3c(N)ncnc32)[C@H](O)[C@@H]1O | 0 | 33.3 | 0 | – | – | – | –
11 | CC(C)C[C@H](NC(=O)[C@@H](N)CCCCN)C(=O)NS(=O)(=O)OC[C@H]1O[C@@H](n2cnc3c(N)ncnc32)[C@H](O)[C@@H]1O | 0 | 0 | 0 | – | – | – | –
12 | CSCC[C@H](NC(=O)[C@@H]1CCCN1)C(=O)NS(=O)(=O)OC[C@H]1O[C@@H](n2cnc3c(N)ncnc32)[C@H](O)[C@@H]1O | 0 | 0 | 0 | – | – | – | –
13 | C[C@H](N)C(=O)N[C@@H](C)C(=O)NS(=O)(=O)OC[C@H]1O[C@@H](n2cnc3c(N)ncnc32)[C@H](O)[C@@H]1O | 25.3 | 56.9 | 0 | 0 | – | – | –
14 | CSCC[C@H](NC(=O)[C@@H](N)CCSC)C(=O)NS(=O)(=O)OC[C@H]1O[C@@H](n2cnc3c(N)ncnc32)[C@H](O)[C@@H]1O | 0 | 83.9 | 0 | – | – | – | –
15 | Nc1ncnc2c1ncn2[C@@H]1O[C@H](COS(=O)(=O)NC(=O)[C@H](Cc2ccccc2)NC(=O)[C@@H](N)Cc2ccccc2)[C@@H](O)[C@H]1O | 18.4 | 26.8 | 0 | 19.6 | – | – | –
16 | NCCCC[C@H](N)C(=O)N[C@@H](Cc1c[nH]c2ccccc12)C(=O)NS(=O)(=O)OC[C@H]1O[C@@H](n2cnc3c(N)ncnc32)[C@H](O)[C@@H]1O | 0 | 0 | 0 | – | – | – | –
17 | CC(C)C[C@H](NC(=O)[C@@H](N)CCC(=O)O)C(=O)NS(=O)(=O)OC[C@H]1O[C@@H](n2cnc3c(N)ncnc32)[C@H](O)[C@@H]1O | 0 | 0 | 0 | – | – | – | –
18 | CSCC[C@H](N)C(=O)N[C@@H](CC(=O)O)C(=O)NS(=O)(=O)OC[C@H]1O[C@@H](n2cnc3c(N)ncnc32)[C@H](O)[C@@H]1O | 12.6 | 63.7 | 0 | 31.5 | – | – | –
19 | CC(C)C[C@H](NC(=O)[C@@H]1CCCN1)C(=O)NS(=O)(=O)OC[C@H]1O[C@@H](n2cnc3c(N)ncnc32)[C@H](O)[C@@H]1O | 0 | 0 | 0 | – | – | – | –
20 | C[C@H](NC(=O)[C@@H]1CCCN1)C(=O)NS(=O)(=O)OC[C@H]1O[C@@H](n2cnc3c(N)ncnc32)[C@H](O)[C@@H]1O | 18.4 | 0 | 0 | 0 | – | – | –
21 | CSCC[C@H](N)C(=O)N[C@@H](CCCNC(=N)N)C(=O)N[C@H](C(=O)NCC(=O)N[C@@H](CC(N)=O)C(=O)N[C@@H](C)C(=O)N[C@@H](CC(=O)O)C(=O)NS(=O)(=O)OC[C@H]1O[C@@H](n2cnc3c(N)ncnc32)[C@H](O)[C@@H]1O)[C@@H](C)O (H-MRTGNA-{AspNHSO2(5'-O-Ado)}) | – | – | – | – | 0 | 46.7 | 0
22 | C[C@H](N)C(=O)NS(=O)(=O)OC[C@H]1O[C@@H](n2cnc3c(N)ncnc32)[C@H](O)[C@@H]1O [ALASA] | 46.3 | 44.7 | 35 | 42.3 | – | – | –
23 | CC(C)C[C@H](N)C(=O)NS(=O)(=O)OC[C@H]1O[C@@H](n2cnc3c(N)ncnc32)[C@H](O)[C@@H]1O [LEUSA] | 25.4 | 26.9 | 0 | 66 | – | – | –
24 | C/C(=C\C(=O)OCCCCCCCCC(=O)O)C[C@@H]1OC[C@H](C[C@@H]2O[C@H]2[C@@H](C)[C@H](C)O)[C@@H](O)[C@H]1O [MUPIROCIN] | 38.5 | 89.4 | >490.93 | 52.7 | – | – | –
25 | Nc1ncnc2c1ncn2[C@@H]1O[C@H](COS(=O)(=O)NC(=O)[C@@H](N)Cc2ccccc2)[C@@H](O)[C@H]1O [PHESA] | 38.5 | 40.4 | 0 | 52.7 | – | – | –
